NR2E3 ag-1: agonists of human NR2E3 nuclear receptor. Q9Y5X4. CHO-S Gal4-NCOR/VP16-NR2E3 two-hybrid, luciferase. inhibition of corepressor binding, % at 3.98 µM. 0.35% of 360,000 active. AID 602229;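 active means inhibition above the mean of all tested compounds plus 3 SD, cut at about 70% in these data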;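 further: 0% = DMSO with NR2E3 transfected cells and 100% = cells lacking NR2E3 construct; higher means lower luciferase signal from less NR2E3 corepressor binding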
Rev-erbA mod: modulators of human Rev-erb alpha DNA binding | activity, % at 10 µM | P20393 | 0.79% of 370,000 active | Rev-erbα–FITC-DNA binding, fluorescence polarization, 90 min | AID 1259318;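 active means activity above about 14%, limit read from the data; passing the limit was not always enough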;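 further: 0% = DMSO wells with 35 nM protein and 100% = DMSO wells with 750 nM protein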
NR2E3 ag-2: NR2E3 (human) agonism | inhibition of corepressor binding, % at 4.78 µM | AID 2300 | 0.12% of 320,000 active | GST-NR2E3/biotin-RetCOR TR-FRET, 1536-well;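 active means percent inhibition above the cutoff of mean plus 3 SD of all tested compounds, set per screening campaign, cut at about 20% in these data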;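 further: 0% = DMSO wells and 100% = biotin wells as full block of FRET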
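System: GST-NR2E3 and biotin-RetCOR proteins; probe or stimulus: 7 nM biotin-RetCOR; doses: compound at 4.8 µM, single dose; schedule: Compound–protein incubation for 5 h at 4 °C; detection: time-resolved FRET; read-out: percent inhibition; controls: biotin wells as high control, 0.6% DMSO wells as low control; format: 1536-well plates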
MC4R barr agon: agonists of human melanocortin 4 receptor (MC4R) beta-arrestin. P32245. U2OS MC4R beta-arrestin complementation, luminescence; percent of melanotan II response, DMSO zero. activation, % at 8.9 µM. 0.98% of 360,000 active. AID 540308;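 active means activation above a per-plate cutoff, the mean activation of sample wells on that plate plus 3 SD, cut at about 8% in these data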
Target sequence (P32245 whole entry, looked up): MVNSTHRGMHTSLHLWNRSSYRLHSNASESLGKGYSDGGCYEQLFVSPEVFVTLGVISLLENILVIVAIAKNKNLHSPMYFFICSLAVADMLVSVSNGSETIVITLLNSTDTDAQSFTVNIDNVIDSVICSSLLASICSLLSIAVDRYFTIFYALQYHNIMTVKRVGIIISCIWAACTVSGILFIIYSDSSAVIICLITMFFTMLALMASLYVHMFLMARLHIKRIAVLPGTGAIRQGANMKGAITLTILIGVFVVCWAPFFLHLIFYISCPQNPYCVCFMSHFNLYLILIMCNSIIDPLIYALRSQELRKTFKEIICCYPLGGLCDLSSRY
MC4R antag cAMP: antagonists of human melanocortin 4 receptor (MC4R) | P32245 | MC4R-expressing cells, MTII-stimulated cAMP, LANCE TR-FRET | inhibition, % at 6.5 µM | 0.48% of 360,000 active | AID 540295;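 active means inhibition above its plate's cutoff, the mean of tested wells on that plate plus 3 SD, cut at about 29% in these data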;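 further: 0% = Melanotan II alone and 100% = Melanotan II plus saturating MCL0020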
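System – human MC4R-expressing U2OS cells · Also added – Melanotan II · Dosing – one concentration, 6.5 µM nominal · Timing – 30-min compound, 1-h challenge, 1-h detection, room temperature · Measured by – Eu-cAMP/anti-cAMP TR-FRET, emission 671 nm · Replicates – singlicate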
PG9 Ab binder: PG9 antibody binding by small molecule | TR-FRET gp120-PG9 antibody binding | 0.43% of 360,000 active | AID 624416 | inhibition, % at 6.7 µM; in the data active means inhibition above about 8.5%
cAMP nonselect: U2OS forskolin cAMP inhibition counter-screen; shares compounds with MC4R antag cAMP; parental U2OS, LANCE TR-FRET; inhibition, % at 6.5 µM; AID 602193; 26% of 1,600 active;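 active means mean inhibition over triplicates above the low-control well mean plus 3 SD, set per campaign, cut at about 13% in these data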;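 further: signal is single emission at 671 nm which falls as cellular cAMP rises; 0% = forskolin-stimulated wells and 100% = buffer without forskolin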
MC4R cAMP antag: human MC4R cAMP antagonism confirmation. inhibition, % at 6.5 µM. MC4R-expressing cells, MTII-stimulated cAMP, TR-FRET. 27% of 1,600 active. AID 602195. shares compounds with MC4R antag cAMP; in the data active means inhibition above about 29%;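 further: 0% = agonist stimulated wells alone and 100% = agonist stimulated wells plus saturating reference antagonist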
Starred values were filed as active, the others as inactive; / = not tested or not shown; + = active, no number. This is a sample that favours compounds with a hit; in the whole collection about 2.7% have one here.

SMILES	NR2E3 ag-1	Rev-erbA mod	NR2E3 ag-2	MC4R barr agon	MC4R antag cAMP	PG9 Ab binder	cAMP nonselect	MC4R cAMP antag
CC12CC3(C)CC(C)(C1)CC(C(=O)NCc1ccccn1)(C2)C3	-18	5	-1	-3	9	2	/	/
O=C1NC(=O)C2(CCc3ccccc32)N1 (centres undefined)	-17	5	3	-1	0	1	/	/
CCOC(=O)c1ccc(N=c2sc(C(=O)OC)cc(=O)n2Cc2ccco2)cc1	-14	9	-3	1	32*	-2	10	36*
CC[C@H](C)C(C(=O)N1CCN(C(=O)OC(C)(C)C)CC1)n1cc(C(CC(C)C)NC(=O)OC(C)(C)C)nn1 (some centres undefined)	6	-1	5	0	3	1	/	/
O=C(COC(=O)CNC(=O)c1ccc2c(c1)OCO2)Nc1ncc(Cl)cc1Cl	-12	0	6	-2	30*	0	14*	23
CCOc1cccc(-c2nc3cc(C)ccc3o2)c1	-103	8	5	-1	-1	-1	/	/
O=C(NCc1ccc(F)cc1F)[C@@H]1CCCN1C(=O)[C@@H]1CCCN1C(=O)c1cccs1	-7	1	/	/	/	-1	/	/
CCC1Cc2c(nc(N)c3c(N)nc(N4CCOCC4)c(C#N)c23)O1 (centres undefined)	0	-9	-5	2	8	-1	/	/
Cc1[nH]c(=O)[nH]c(=O)c1S(=O)(=O)Nc1cccc([N+](=O)[O-])c1C	-1	5	/	0	30*	2	1	-8
COc1ccccc1/C=N/Nc1cc(C)nc(N2CCOCC2)n1	0	-2	4	0	5	3	/	/
CN(C)c1ccc(S(=O)(=O)NCC(=O)OCC(=O)Nc2cc(Cl)cc(Cl)c2)cc1[N+](=O)[O-]	2	4	6	4	31*	0	19*	30*
CCc1nnc(NC(=O)CSc2nc(-c3ccccc3)nc3ccccc23)s1	0	2	0	-1	9	5	/	/
Cc1cccnc1NC(=O)CNC(=O)c1sc2ccccc2c1Cl	-42	1	4	-1	4	1	/	/
COc1ccc(C(=O)n2nc(-c3ccccc3)nc2SC)cc1	6	3	/	0	-3	-2	/	/
O=C(Nc1ccccc1)N1CCc2c([nH]c3ccccc23)C1C(F)(F)F (centres undefined)	-9	-2	0	1	35*	1	-3	-3
Cc1cc(Br)ccc1NC(=O)CNC(=O)Cn1ncc(Cl)c(Cl)c1=O	-5	-3	1	-2	47*	0	29*	53*
O=C(CN(CC1CCCO1)C(=O)CNS(=O)(=O)c1ccc(Cl)cc1)NC1CCCCC1 (centres undefined)	-10	-2	4	-1	22	0	/	/
CCN1CCN(C(c2cccs2)C(C)NS(=O)(=O)c2ccc(C)cc2)CC1 (centres undefined)	-22	-1	-3	-2	30*	-1	1	-8
CCOc1c(C)cnc2c1c(=O)n(Cc1ccc(Cl)cc1)c(=O)n2C	0	-2	3	0	-1	-2	/	/
O=C(O)C1C2CCC(C2)C1C(=O)Nc1cccc([N+](=O)[O-])c1 (centres undefined)	-19	-1	/	-2	29*	-2	-8	-20
CCCCc1cc(=O)oc2c(CN(C)C)c(O)ccc12	-12	-5	-3	2	6	3	/	/
COc1ccc(C(O)c2nc(-c3cccc(C(C)C)c3)cs2)cc1 (centres undefined)	-2	0	/	1	11	1	/	/
Clc1cccc(Cc2c(-c3cccc(Br)c3)nc3ccc(Br)cn23)c1	7	20	/	/	/	1	/	/
O=C(OCCN1CCCCC1)c1ccccc1Br	7	1	-2	0	30*	1	-1	0
CCCCOc1ccc(C(NC(=O)OCC)NC(=O)OCC)cc1	-37	4	0	-2	29*	-3	0	2
SMILES	NR2E3 ag-1	Rev-erbA mod	NR2E3 ag-2	MC4R barr agon	MC4R antag cAMP	PG9 Ab binder	cAMP nonselect	MC4R cAMP antag
COc1ccc(-c2cc(-c3ccccc3)c(C#N)c(SCC(=O)O)n2)cc1	-17	2	0	0	9	1	/	/
CCOc1ccc(C2C(C(=O)c3ccc(C)o3)=C(O)C(=O)N2c2nc(C)c(C(=O)OC)s2)cc1 (centres undefined)	-55	0	8	1	+	0	75*	143*
CCc1nc2ccc(C(=O)NCc3ccc4c(c3)OCO4)cn2c1N(CCC(C)C)CCN(C)C	-15	-2	/	-1	31*	-1	1	47*
O=C(Nc1ccc(F)cc1)C1CCCN(S(=O)(=O)c2cccc3nonc23)C1 (centres undefined)	-15	1	1	1	32*	1	0	8
Cc1cc(N2CCN(c3ccccc3)CC2)n2ncnc2n1	-18	-6	0	-2	12	-3	/	/
CSc1ccc(OC2CCCCC2NS(=O)(=O)c2ccc(Cl)cc2)cc1 (centres undefined)	-3	-1	3	2	31*	1	0	16
N#Cc1ccccc1NC(=O)CSc1nnc(-c2ccncc2)o1	6	-5	-2	2	30*	-1	-6	1
COc1ccccc1C(=O)NC(=S)N1CCc2ccccc21	-3	-4	-5	0	30*	0	-6	-4
COC(=O)[C@H](Cc1c[nH]c2ccccc12)NC(=O)NCc1ccc(OC)cc1	-13	3	-3	1	37*	-1	-4	1
O=c1[nH]c(=S)[nH]cc1Oc1ccc(Cl)cc1Cl	4	3	/	1	36*	8	3	2
CC(C)(C)C(=O)COC(=O)CNC(=O)c1ccc(Oc2ccccc2)cc1	5	-1	3	-1	29*	2	13	21
COc1cc2c(cc1NC(=O)COC(=O)CNS(=O)(=O)c1ccc(C)cc1)oc1ccccc12	-7	9	1	-1	30*	-3	11	41*
c1cncc(CNc2c3c(nc4nnnn24)CCCC3)c1	-18	-1	-1	-2	3	-1	/	/
